High-throughput results from PubChem.
Only some compounds are listed: those with a hit (about 3.4% of all), similar ones and a draw of the others.
E-sel inducer: E-selectin induction on HUVECs; activation, % at 7.58 µM; AID 686992; actives 0.37% (n = 260,000); HUVEC E-selectin immunofluorescence imaging; normalized: neutral wells 0, TNF-alpha wells 100; P16581;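 active = mean E-selectin-positive cell signal at least 10% of the positive control, reached in at least 60% of replicates, without over 20% cell loss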
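Test system: HUVEC | Signal: Immunofluorescence imaging | Read-out: Percent E-selectin-positive cells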
rRNA inh HTS: inhibitors of bacterial rRNA selective over humanized ribosomes. E. coli WT GFP vs humanized-ribosome RFP mutants, fluorescence, 24 h; active compounds read low; DMSO median 0, no signal -100. GFP signal change (wild-type ribosome), % (concentration not given with the values). actives 1.6% (n = 350,000). AID 720706;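 active = significant combined selectivity score with lowered wild-type GFP, culture density cut under 30%, mutant RFP and density less affected; inactive = any of these conditions unmet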
S100A4 MyoIIA: blocks human S100A4 binding to myosin IIA peptide. P26447. S100A4/TAMRA-MyoIIA peptide fluorescence polarization. inhibition, % at 10.7 µM. actives 0.14% (n = 360,000). AID 652163;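 active = mean inhibition of at least 70% across replicates, with every replicate also reaching that level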
Target sequence (P26447 whole entry, looked up): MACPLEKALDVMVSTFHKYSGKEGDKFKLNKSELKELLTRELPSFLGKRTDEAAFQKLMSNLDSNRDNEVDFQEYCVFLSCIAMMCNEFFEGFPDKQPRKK
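Test system: S100A4 monomer protein. Medium: HEPES buffer with Ca2+, pH 7.2. Reagent: fluorescent myosin IIA peptide, 5 nM. Compound dosing: single-point compound testing. Timing: 5 min between mix addition and reading. Benchmarks: DMSO neutral and TFP positive wells.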
SIRT5 block: blocks human SIRT5 desuccinylation of peptide. Q9NXA8. Purified SirT5, succinyl-peptide AMC, trypsin-coupled fluorescence. inhibition, % at 15 µM. actives 1.1% (n = 330,000). AID 652115; in the data active = inhibition above about 15%
ERAP1 inh: ERAP1 (human) enzyme inhibition; recombinant ERAP1, Leu-AMC fluorescence, 60 min; AID 652197; actives 0.15% (n = 340,000); inhibition, % at 10.7 µM;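 active = mean replicate inhibition of at least 30%, or all replicates individually reaching that 30% level; inactive = mean below 30% and not every replicate reaching it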;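 also: 0% = neutral control wells and 100% = L-leucinethiol positive control wells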
AF4-AF9 inh: blocks AF4 peptide binding to human AF9; actives 0.47% (n = 350,000); AlphaScreen, biotin-AF4 peptide binding to FLAG-AF9; inhibition, % at 10 µM;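 active = every replicate reaching a set inhibition limit, whatever the replicate mean, cut at about 25% in these data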;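 also: 0% = plate neutral control median and 100% = total signal loss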
Target sequence (P42568 whole entry, looked up): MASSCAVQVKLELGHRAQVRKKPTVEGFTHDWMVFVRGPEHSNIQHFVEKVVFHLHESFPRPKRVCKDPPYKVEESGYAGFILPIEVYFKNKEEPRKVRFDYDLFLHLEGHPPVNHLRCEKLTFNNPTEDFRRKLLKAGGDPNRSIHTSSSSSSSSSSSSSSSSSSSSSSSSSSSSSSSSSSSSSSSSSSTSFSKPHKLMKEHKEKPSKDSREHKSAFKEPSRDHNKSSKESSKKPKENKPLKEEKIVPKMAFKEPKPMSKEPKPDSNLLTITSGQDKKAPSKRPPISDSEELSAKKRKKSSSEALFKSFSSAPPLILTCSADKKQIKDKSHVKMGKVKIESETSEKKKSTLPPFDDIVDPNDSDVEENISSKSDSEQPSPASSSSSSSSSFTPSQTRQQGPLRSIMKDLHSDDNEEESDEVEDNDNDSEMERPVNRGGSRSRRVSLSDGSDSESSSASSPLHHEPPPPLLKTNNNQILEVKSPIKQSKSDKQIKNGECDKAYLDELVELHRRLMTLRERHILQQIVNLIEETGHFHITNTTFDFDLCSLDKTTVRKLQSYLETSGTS
* marks the source's active call; other numbers are inactive results; · = no result shown.

SMILES	E-sel inducer	rRNA inh HTS	S100A4 MyoIIA	SIRT5 block	ERAP1 inh	AF4-AF9 inh
CCCN1CCC(NC(=O)Nc2ccc(Br)cc2)CC1	0.2	·	-3.3	-5.6	-0.7	-2.6
O=C(Cc1ccc(Cl)cc1)Nc1ccc(CN2CCCCC2)cc1	0.1	2.0	0.6	79.6*	·	0.6
Cc1ccc(-c2cnc3c(c2)C(=O)N([C@@H](C)CO)C[C@H](C)[C@@H](CN(C)C(=O)c2cccnc2)O3)cc1	0.1	-1.7	11.2	25.8*	3.2	-0.4
COc1ccc(S(=O)(=O)N(C)C[C@H]2OCCCC[C@@H](C)Oc3ccc(NC(=O)c4ccccc4)cc3C(=O)N([C@@H](C)CO)C[C@H]2C)cc1	0.5	3.1	0.6	5.7	-3.3	-1.8
C[C@@H]1CCCCO[C@@H](CN(C)Cc2ccc(C(F)(F)F)cc2)[C@H](C)CN([C@H](C)CO)C(=O)c2cc(NC(=O)Nc3ccc4c(c3)OCO4)ccc2O1	-0.1	-6.9	1.9	5.4	-3.2	2.3
COc1ccc2c3c(n(C)c2c1)[C@@H](CO)N(Cc1cc(F)ccc1F)CC31CCN(C(=O)C2CC2)CC1	0.2	3.5	2.2	2.1	4.3	2.9
CCCC(=O)Nc1ccc2c(c1)OC[C@@H](C)N(CCC(F)(F)F)C[C@@H](C)[C@H](OC)CN(C)C2=O	-0.2	-1.9	0.7	3.1	1.2	-4.0
CCS(=O)(=O)Nc1ccc2c(c1)C(=O)N(C)C[C@@H](OC)[C@@H](C)CN(CC1CCCC1)[C@H](C)CO2	0.2	2.3	·	·	·	·
COc1ccc(S(=O)(=O)N(C)C[C@H]2Oc3ncc(-c4ccncc4)cc3C(=O)N([C@@H](C)CO)C[C@@H]2C)cc1	3.1	2.3	-2.0	-0.9	17.7	-1.8
O=C(COC(=O)c1ccc(CO)cc1)Nc1ccc2ccccc2c1	6.2	4.4	-1.8	-2.0	-2.7	-4.4
Cc1cccc(-n2c(-c3ccc(Br)o3)n[nH]c2=S)c1	·	-19.8*	1.8	0.8	1.5	·
COc1ccc(S(=O)(=O)N(C)C[C@H]2Oc3ccc(NC(=O)Nc4ccc5c(c4)OCO5)cc3CC(=O)N([C@H](C)CO)C[C@H]2C)cc1	36.3*	-3.3	-0.8	1.9	-0.3	5.6
C[C@@H]1CN([C@H](C)CO)C(=O)c2cc(NC(=O)Nc3ccc(F)cc3)ccc2O[C@H]1CN(C)S(=O)(=O)c1ccc(F)cc1	0.3	0.6	-6.4	13.2	-0.1	-0.7
CCN(CC)CCN(C(=O)C1CCCCC1)c1nc2cc3c(cc2s1)OCO3	·	-18.1*	-9.7	1.3	6.5	18.4
CC(C)NC(=O)N(C)C[C@H]1Oc2ccc(N(C)C)cc2C(=O)N([C@H](C)CO)C[C@@H]1C	·	1.6	2.0	-10.1	1.5	0.0
C[C@H]1CN([C@@H](C)CO)S(=O)(=O)c2ccc(C#CC3CC3)cc2O[C@H]1CN(C)C(=O)C1CCC1	0.4	2.1	-11.8	-0.9	0.3	-2.7
COc1ccc(Cl)cc1NC(=O)CCN1CCN(Cc2ccccc2)CC1	0.1	-12.4	0.5	21.8*	-0.8	5.2
COc1ccccc1-c1ccc2n(c1=O)C[C@@H]1[C@@H](CO)[C@H](C(=O)N3CCCCC3)N(C)[C@H]21	0.1	-1.3	-5.2	9.0	0.3	0.1
CCN1C(=O)C2(SC(NC(C)=O)=NN2C(C)=O)c2cc(C)cc(C)c21 (centres undefined)	·	-1.9	-2.0	-4.2	0.5	49.8*
CN(C)CCCN(C(=O)c1cc(Cl)sc1Cl)c1nc2cc3c(cc2s1)OCO3	·	-18.8	-2.8	1.4	-4.6	27.6*
C/C(=N\N=C(/N)SC1CC(=O)N(c2ccc(Br)cc2)C1=O)c1cccs1 (centres undefined)	·	-30.9	-1.7	1.3	-0.6	4.9
COc1ccc(S(=O)(=O)N2CCOCC2)cc1NC(=O)COC(=O)C1COc2ccccc2O1 (centres undefined)	117.8*	6.9	-11.7	-1.7	2.7	2.0
COc1ccc(NC(=S)N(CCCN2CCCC2)Cc2cccn2Cc2ccc(Cl)cc2)cc1Cl	·	-44.8	-4.6	-2.3	2.0	33.0*
C[C@@H]1CN([C@@H](C)CO)C(=O)c2cccc(NC(=O)c3ccc(-c4nccs4)cc3)c2O[C@@H]1CN(C)C(=O)NC1CCCCC1	4.0	-10.9	12.7	0.9	1.3	3.7
CN(C)CCCNC(=O)C[C@H]1C[C@H](C(=O)N2CCCCC2)[C@@]2(CCc3ccccc3)c3[nH]c4cc(-c5ccco5)ccc4c3CCN2C1=O	0.3	1.0	-4.5	-4.2	13.0	52.9*
SMILES	E-sel inducer	rRNA inh HTS	S100A4 MyoIIA	SIRT5 block	ERAP1 inh	AF4-AF9 inh
COC(=O)c1cc(NC(=O)c2cccc([N+](=O)[O-])c2C)ccc1Cl	0.1	-25.2*	3.4	11.2	-3.0	0.0
Cc1cccc(N2NC(=O)/C(=C/c3ccc(-c4ccc(Cl)c(C(=O)O)c4)o3)C2=O)c1	0.4	17.6	-3.0	15.7*	3.9	-2.2
O=C(C[C@H]1CC[C@H]2[C@@H](COC[C@@H](O)CN2C(=O)c2ccncc2)O1)Nc1ccc(-c2ccccc2)cc1	-0.1	-4.1	-1.1	26.9*	0.0	-1.1
C[C@H](CO)N1C[C@H](C)[C@@H](CN(C)C(=O)Nc2ccc(F)cc2)Oc2cc(/C=C/c3ccccc3)ccc2S1(=O)=O	0.6	0.5	3.2	16.3*	0.3	1.4
O=C(C[C@@H]1CC[C@H]2[C@@H](COC[C@@H](O)CN2Cc2ccncc2)O1)NCc1ccncc1	0.2	-0.6	7.2	18.6*	1.4	-3.8
Nc1ccc(Oc2cc(N)cc(Oc3ccccc3)c2)cc1	0.0	-20.8*	-2.0	0.2	8.7	5.4
C/C=C/c1ccc2c(c1)O[C@H](CN(C)C(=O)NCCC)[C@@H](C)CN([C@H](C)CO)S2(=O)=O	0.7	-3.5	0.6	-0.2	3.9	-0.2
CCCCCCCCCCCCCCCC[N+](C)(C)CCl	-0.4	-56.4	4.2	·	88.1*	1.7
